Format in all cases: functional
Test [1] has as its system Staphylococcus aureus. Nature of the test: Minimum inhibitory concentration against methicillin-resistant Staphylococcus aureus (ATCC 33591).
The subject of test [2] is Escherichia coli. Kind of test: Minimum inhibitory concentration against Escherichia coli. In short, it runs like this: (§1)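 Broth microdilution, inoculum 2 × 10⁶ cfu/mL, in 1% Bacto Peptone water, overnight at 37 °C. At least three independent dilutions tested in parallel. Gentamicin susceptibility run as internal standard.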
The subject of test [3] is Staphylococcus aureus. Nature of the test: Minimum inhibitory concentration against Staphylococcus aureus. The gist of the method:
as §1

The subject of test [4] is Staphylococcus epidermidis. Nature of the test: Minimum inhibitory concentration against methicillin-resistant Staphylococcus epidermidis (ATCC 27626).

In brackets after ≈: the same amount, converted by molar mass. Non-standard residues stand in square brackets, D forms with d. Residues, ends and D or L forms follow the SMILES beside them. *: point of attachment. OBn = c1ccc(CO*)cc1

The text below walks through data of ChEMBL document CHEMBL1136770, “The pharmacophore of short cationic antibacterial peptides” (2003).

With `NC(N)=NCCC[C@H](N)C(=O)N[C@@H](Cc1ccccc1)C(=O)OCc1ccccc1`, the MIC – broadly, the lowest concentration found to suppress growth – is 200 µg/mL (≈ 486 µM) in test [1], over 200 µg/mL in test [2], 200 µg/mL (≈ 486 µM) in test [3] and 75 µg/mL (≈ 182 µM) in test [4].
For `NC(N)=NCCC[C@H](NC(=O)[C@H](N)Cc1c[nH]c2ccccc12)C(=O)N[C@@H](Cc1c[nH]c2ccccc12)C(=O)OCc1ccccc1`, the MIC turned out to be 20 µg/mL (≈ 31.4 µM) in test [1], 75 µg/mL (≈ 118 µM) in test [2], 20 µg/mL (≈ 31.4 µM) in test [3] and 10 µg/mL (≈ 15.7 µM) in test [4].
For `NC(N)=NCCC[C@H](N)C(=O)N[C@H](Cc1c[nH]c2ccccc12)C(=O)OCc1ccccc1`, the MIC is 50 µg/mL (≈ 111 µM) in test [1], over 200 µg/mL in test [2], 50 µg/mL (≈ 111 µM) in test [3] and 25 µg/mL (≈ 55.5 µM) in test [4].
On to `NC(N)=NCCC[C@H](NC(=O)[C@H](Cc1c[nH]c2ccccc12)NC(=O)[C@@H](N)CCCN=C(N)N)C(=O)N[C@@H](Cc1c[nH]c2ccccc12)C(=O)OCc1ccccc1`, for which the MIC was 2.5 µg/mL (≈ 3.15 µM) in test [1], 50 µg/mL (≈ 63.1 µM) in test [2], 2.5 µg/mL (≈ 3.15 µM) in test [3] and 2.5 µg/mL (≈ 3.15 µM) in test [4].
In the case of `COC(=O)[C@H](CCCN=C(N)N)NC(=O)[C@H](Cc1c[nH]c2ccccc12)NC(=O)[C@H](Cc1c[nH]c2ccccc12)NC(=O)[C@@H](N)CCCN=C(N)N` (H-RWWR-OMe), the MIC was 50 µg/mL (≈ 69.7 µM) in test [1], over 200 µg/mL in test [2], 75 µg/mL (≈ 105 µM) in test [3] and 15 µg/mL (≈ 20.9 µM) in test [4].
H-WRYRW-NH2: the MIC was 100 µg/mL in test [2] and 50 µg/mL in test [3].
Taken in the same sequence, the figures for H-WWRRRW-NH2 were 25 µg/mL and 10 µg/mL.
On to `NCCCC[C@H](N)C(=O)N[C@@H](Cc1c[nH]c2ccccc12)C(=O)OCc1ccccc1` (H-Lys-Trp-OBn), for which the MIC was 25 µg/mL (≈ 59.2 µM) in test [1], over 200 µg/mL in test [2], 50 µg/mL (≈ 118 µM) in test [3] and 25 µg/mL (≈ 59.2 µM) in test [4].
With `NC(N)=NCCC[C@@H](N)C(=O)N[C@H](Cc1c[nH]c2ccccc12)C(=O)OCc1ccccc1`, the MIC was 50 µg/mL (≈ 111 µM) in test [1], over 200 µg/mL in test [2], 50 µg/mL (≈ 111 µM) in test [3] and 20 µg/mL (≈ 44.4 µM) in test [4].
In the case of `NC(N)=NCCC[C@H](NC(=O)[C@@H](N)Cc1c[nH]c2ccccc12)C(=O)N[C@@H](Cc1c[nH]c2ccccc12)C(=O)OCc1ccccc1`, the MIC in test [1] was 5 µg/mL (≈ 7.85 µM); in test [2], 75 µg/mL (≈ 118 µM); in test [3], 5 µg/mL (≈ 7.85 µM); in test [4], 5 µg/mL (≈ 7.85 µM).
Take `NCCCC[C@H](N)C(=O)N[C@H](Cc1c[nH]c2ccccc12)C(=O)OCc1ccccc1` (H-Lys-[dW]-OBn): the MIC in test [1] was 50 µg/mL (≈ 118 µM); in test [2], over 200 µg/mL; in test [3], 75 µg/mL (≈ 178 µM); in test [4], 25 µg/mL (≈ 59.2 µM).
For `NC(N)=NCCC[C@H](N)C(=O)N[C@@H](Cc1c[nH]c2ccccc12)C(=O)OCc1ccccc1` the same measures were 15 µg/mL (≈ 33.3 µM), over 200 µg/mL, 15 µg/mL (≈ 33.3 µM) and 10 µg/mL (≈ 22.2 µM).
For the molecule `NC(=O)[C@H](Cc1c[nH]c2ccccc12)NC(=O)[C@H](CCCN=C(N)N)NC(=O)[C@H](CCCN=C(N)N)NC(=O)[C@@H](N)Cc1c[nH]c2ccccc12` (H-WRRW-NH2), the MIC in test [2] is over 200 µg/mL; in test [3], 200 µg/mL (≈ 285 µM).
For `NC(=O)[C@H](CCCN=C(N)N)NC(=O)[C@H](Cc1c[nH]c2ccccc12)NC(=O)[C@@H](N)CCCN=C(N)N` (H-Arg-Trp-Arg-NH2) the same measures were over 200 µg/mL and over 200 µg/mL.
For `NC(=O)[C@H](Cc1c[nH]c2ccccc12)NC(=O)[C@H](CCCN=C(N)N)NC(=O)[C@@H](N)Cc1c[nH]c2ccccc12` (H-Trp-Arg-Trp-NH2) the same measures were over 200 µg/mL and 100 µg/mL (≈ 183 µM).
For `COC(=O)[C@H](CCCN=C(N)N)NC(=O)[C@H](Cc1c[nH]c2ccccc12)NC(=O)Cc1c[nH]c2ccccc12` the same measures were 200 µg/mL (≈ 376 µM) and 200 µg/mL (≈ 376 µM).
As for H-RWWWRR-NH2, the results for the minimal inhibitory concentration (MIC) in test [2] and in test [3] were 25 µg/mL and 5 µg/mL, respectively.
As to `N=C(N)NCCC[C@H](NC(=O)C1CCCCC1)C(=O)N[C@@H](Cc1c[nH]c2ccccc12)C(=O)OCc1ccccc1`, the MIC turned out to be 200 µg/mL (≈ 357 µM) in test [2] and 25 µg/mL (≈ 44.6 µM) in test [3].
For `COC(=O)[C@H](CCCN=C(N)N)NC(=O)[C@@H](N)Cc1c[nH]c2ccccc12` (H-Trp-Arg-OMe), the MIC in test [1], in test [2], in test [3] and in test [4] was over 200 µg/mL in each case.
As for `NC(=O)[C@H](CCCN=C(N)N)NC(=O)[C@H](Cc1c[nH]c2ccccc12)NC(=O)[C@H](CCCN=C(N)N)NC(=O)[C@@H](N)Cc1c[nH]c2ccccc12` (H-WRWR-NH2), the MIC in test [2] is over 200 µg/mL; in test [3], 200 µg/mL (≈ 285 µM).
As to `NCCCC[C@@H](N)C(=O)N[C@@H](Cc1c[nH]c2ccccc12)C(=O)OCc1ccccc1` (H-[dK]-Trp-OBn), the MIC in test [1] was 50 µg/mL (≈ 118 µM); in test [2] it was over 200 µg/mL; in test [3], 75 µg/mL (≈ 178 µM); in test [4] it was 25 µg/mL (≈ 59.2 µM).
In the case of `COC(=O)[C@H](CCCN=C(N)N)NC(=O)[C@H](Cc1c[nH]c2ccccc12)NC(=O)[C@@H](N)Cc1c[nH]c2ccccc12` (H-Trp-Trp-Arg-OMe), the MIC in test [1] was 200 µg/mL (≈ 357 µM); in test [2] it was over 200 µg/mL; in test [3], over 200 µg/mL; in test [4], 100 µg/mL (≈ 178 µM).
Regarding `N=C(N)NCCC[C@H](NC(=O)Cc1c[nH]c2ccccc12)C(=O)N[C@@H](Cc1c[nH]c2ccccc12)C(=O)OCc1ccccc1`, the minimum inhibitory concentration (MIC) in test [2] came out at 150 µg/mL (≈ 247 µM); in test [3], 20 µg/mL (≈ 32.9 µM).
For the molecule H-WRWRW-NH2, the MIC came to 15 µg/mL in test [2] and 10 µg/mL in test [3].
Taken in the same sequence, the figures for H-WRWRY-NH2 were 100 µg/mL and 50 µg/mL.
Taken in the same sequence, the figures for H-RRRWWW-NH2 were 5 µg/mL and 5 µg/mL.
Consider `NC(N)=NCCC[C@H](NC(=O)[C@@H](N)Cc1c[nH]c2ccccc12)C(=O)OCc1ccccc1` (H-Trp-Arg-OBn), for which the MIC was 75 µg/mL (≈ 166 µM) in test [1], over 200 µg/mL in test [2], 200 µg/mL (≈ 444 µM) in test [3] and 75 µg/mL (≈ 166 µM) in test [4].
As to `COC(=O)[C@H](CCCN=C(N)N)NC(=O)[C@H](Cc1c[nH]c2ccccc12)NC(=O)[C@H](CCCN=C(N)N)NC(=O)[C@@H](N)Cc1c[nH]c2ccccc12` (H-WRWR-OMe), the MIC in test [1] is 100 µg/mL (≈ 139 µM); in test [2], over 200 µg/mL; in test [3], over 200 µg/mL; in test [4], 75 µg/mL (≈ 105 µM).
For `COC(=O)[C@H](CCCN=C(N)N)NC(=O)[C@H](Cc1c[nH]c2ccccc12)NC(=O)C1CCCCC1`, the MIC in test [2] and in test [3] was over 200 µg/mL throughout.
For the molecule H-RWRWR-NH2, the MIC in test [2] worked out at 200 µg/mL; in test [3], 25 µg/mL.
With `NC(N)=NCCC[C@H](NC(=O)[C@@H](N)Cc1ccccc1)C(=O)OCc1ccccc1` (H-Phe-Arg-OBn), the MIC in test [1] was 200 µg/mL (≈ 486 µM); in test [2] it was over 200 µg/mL; in test [3] it was over 200 µg/mL; in test [4], 200 µg/mL (≈ 486 µM).
Take `NC(N)=NCCC[C@@H](N)C(=O)N[C@@H](Cc1c[nH]c2ccccc12)C(=O)OCc1ccccc1`: the MIC is 25 µg/mL (≈ 55.5 µM) in test [1], over 200 µg/mL in test [2], 25 µg/mL (≈ 55.5 µM) in test [3] and 25 µg/mL (≈ 55.5 µM) in test [4].
Consider `NC(N)=NCCC[C@H](N)C(=O)N[C@@H](Cc1c[nH]c2ccccc12)C(=O)N[C@H](CCCN=C(N)N)C(=O)N[C@H](Cc1c[nH]c2ccccc12)C(=O)OCc1ccccc1`, for which the MIC was determined as 2.5 µg/mL (≈ 3.15 µM) in test [1], 75 µg/mL (≈ 94.6 µM) in test [2], 5 µg/mL (≈ 6.31 µM) in test [3] and 2.5 µg/mL (≈ 3.15 µM) in test [4].
In the case of H-RWRWRW-NH2, the MIC in test [2] and in test [3] was 5 µg/mL each time.
In the case of H-WRWRWR-NH2, the MIC in test [2] amounted to 10 µg/mL; in test [3], 7.5 µg/mL.
Regarding `NC(N)=NCCC[C@@H](NC(=O)[C@H](N)Cc1c[nH]c2ccccc12)C(=O)N[C@H](Cc1c[nH]c2ccccc12)C(=O)OCc1ccccc1`, the MIC came out at 5 µg/mL (≈ 7.85 µM) in test [1], 75 µg/mL (≈ 118 µM) in test [2], 5 µg/mL (≈ 7.85 µM) in test [3] and 5 µg/mL (≈ 7.85 µM) in test [4].
Regarding `NC(=O)[C@H](CCCN=C(N)N)NC(=O)[C@H](Cc1c[nH]c2ccccc12)NC(=O)[C@H](Cc1c[nH]c2ccccc12)NC(=O)[C@@H](N)CCCN=C(N)N` (H-RWWR-NH2), the MIC is over 200 µg/mL in test [2] and 100 µg/mL (≈ 142 µM) in test [3].
